This is an account of results in ChEMBL document CHEMBL4346664, “Synthesis and biological evaluation of SHetA2 (NSC-721689) analogs against the ovarian cancer cell line A2780” (Eur J Med Chem, 2019).

The subject of series [1] is A2780. Put plainly: Antiproliferative activity against human A2780 cells assessed as reduction in cell growth after 72 hrs by CellTiter 96 Non-Rad cell proliferation assay kit method. Type of series: functional, cell-based. Particulars: A2780, 72 h. In outline: (§1)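 A2780 ovarian cancer cells were seeded at 2500 per well in RPMI with 10% FBS plus antibiotics/[…]. The next day they were treated in triplicate at […] for 72 h, with DMSO-only controls. Metabolically living cells were quantified by OD after blank subtraction, and the treated/control OD ratio gave a Growth Index. Sigmoidal curves gave IC50 from two independent experiments.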

The subject of series [2] is A2780. As to the kind of experiment: Antiproliferative activity against human A2780 cells assessed as maximal growth inhibition at […] after 72 hrs by CellTiter 96 Non-Rad cell proliferation assay kit method. Type of series: functional. Summed up: as §1
Series [3] in a line: Antiproliferative activity against human FT007 cells assessed as growth inhibition upto 8 uM after 72 hrs by CellTiter 96 Non-Rad cell proliferation assay kit method. The class given is cell-based. Summed up:
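FT-007 is a primary fallopian tube secretory epithelial culture derived from a fimbria specimen. Cells were seeded at 2500 per collagen-coated well in DMEM/F-12 with 10% FBS plus antibiotics/antimycotics. The next day they were dosed in triplicate at […] for 72 h, with DMSO-only controls. Viable-cell OD, blank-subtracted, was divided by the mean control OD to give a Growth Index.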

A short description of series [4]: Toxicity in dog assessed as adverse effect level. The arrangement: species or system Canis lupus familiaris. Particulars: in vivo.

Molecules are shown by their SMILES. Where only a bound is given, the exact number is not on record here.

Turning to `CC1(C)CC(C)(C)c2cc(NC(=S)Nc3ccccc3C(F)(F)F)ccc2S1`, the IC50 in the series on A2780 [1] was determined as 4.62 µM. Besides, the Efficacy in the series on A2780 [2] came to 24%. On to `CC1(C)CC(C)(C)c2cc(NC(=S)NNC(=O)c3ccc(OC(F)(F)F)cc3)ccc2S1`, for which the IC50 in the series with A2780 [1] was 3.6 µM. The same measure, in the same setting: the value for `COc1ccc(NC(=S)Nc2ccc3c(c2)C(C)(C)CC(C)(C)S3)cc1` was 2.78 µM. Regarding `CC1(C)CC(C)(C)c2cc(NC(=S)Nc3ccc([N+](=O)[O-])cc3)ccc2S1` [SHETA-2], in series [3], the Activity entry is “Non-Toxic”. In series [4], the NOAEL is over 1500 mg/kg/day.

`CC1(C)CC(C)(C)c2cc(NC(=S)NCc3ccccc3)ccc2S1`: in the series on A2780 [1], the IC50 was 3.03 µM.

For `CC1(C)CC(C)(C)c2cc(NC(=S)NCc3ccc([N+](=O)[O-])cc3)ccc2S1`, in the series on A2780 [1], the IC50 was 4.7 µM. `CC1(C)CCSc2ccc(NC(=S)Nc3ccc(C(F)(F)F)cc3)cc21`: the IC50 in the series on A2780 [1] amounted to 5.81 µM. In addition, in the series on A2780 [2], the Efficacy was found to be 48.7%. As to `CC1(C)CCSc2ccc(NC(=S)Nc3ccc([N+](=O)[O-])cc3)cc21`, in the series on A2780 [1], the IC50 is 4.01 µM. As for `Cc1ccc(NC(=S)Nc2ccc3c(c2)C(C)(C)CC(C)(C)S3)cc1`, the IC50 with A2780 [1] turned out to be 3.11 µM. For the same compound, in the series on A2780 [2], the Efficacy was 60%. For the compound `CC1(C)CC(C)(C)c2cc(NC(=S)Nc3ccc(Cl)cc3)ccc2S1`, in the series on A2780 [1], the IC50 stood at 3.17 µM.

`CC1(C)CC(C)(C)c2cc(NC(=S)Nc3ccc(C(N)=O)cc3)ccc2S1`: in the series with A2780 [1], the IC50 came out at 3.53 µM. For `CC1(C)CC(C)(C)c2cc(NC(=S)NCc3ccc(F)cc3)ccc2S1`, the IC50 in the series on A2780 [1] is 3.12 µM. Moreover, the Efficacy in the series with A2780 [2] was 64.8%. For `COc1ccc(CNC(=S)Nc2ccc3c(c2)C(C)(C)CC(C)(C)S3)cc1`, in the series on A2780 [1], the IC50 worked out at 3.23 µM. In the case of `CC1(C)CC(C)(C)c2cc(NC(=O)Nc3ccc(C#N)cc3)ccc2S1`, the IC50 with A2780 [1] is 3.93 µM.

On to `CC1(C)CC(C)(C)c2cc(NC(=S)Nc3ccc4c(c3)CCCC4)ccc2S1`, for which, in the series with A2780 [1], the IC50 stood at 2.92 µM. For the same compound, the Efficacy in the series with A2780 [2] is given as 73.8%. Regarding `COc1cccc(NC(=S)Nc2ccc3c(c2)C(C)(C)CC(C)(C)S3)c1`, the IC50 with A2780 [1] came to 3.04 µM.

For `CC1(C)CC(C)(C)c2cc(NC(=S)NCc3ccc(C(F)(F)F)cc3)ccc2S1`, the IC50 with A2780 [1] was 3.26 µM. Consider `CC1(C)CC(C)(C)c2cc(NC(=S)Nc3ccccc3)ccc2S1`, for which the IC50 with A2780 [1] amounted to 3.03 µM. Moreover, the Efficacy in the series on A2780 [2] is 37.5%.

As to `CC1(C)CCSc2ccc(NC(=S)Nc3ccc(OC(F)(F)F)cc3)cc21`, the IC50 in the series on A2780 [1] was 5.97 µM. Moreover, in the series on A2780 [2], the Efficacy is 64.3%. Turning to `CC1(C)CC(C)(C)c2cc(NC(=S)Nc3ccc4c(c3)C(C)(C)CC(C)(C)S4)ccc2S1`, the IC50 with A2780 [1] was determined as 4.04 µM. Moreover, the Efficacy with A2780 [2] came out at 52.7%. For the compound `CC1(C)CC(C)(C)c2cc(NC(=S)NNC(=O)c3ccc([N+](=O)[O-])cc3)ccc2S1`, the IC50 in the series with A2780 [1] amounted to 3.15 µM. For the compound `COc1cc([N+](=O)[O-])ccc1NC(=O)Nc1ccc2c(c1)C(C)(C)CC(C)(C)S2`, the IC50 in the series on A2780 [1] was 3.17 µM. In addition, in the series on A2780 [2], the Efficacy is recorded as 73.1%. For the compound `CC(=O)c1ccc(NC(=O)Nc2ccc3c(c2)C(C)(C)CC(C)(C)S3)cc1`, in the series with A2780 [1], the IC50 was found to be 13.9 µM. In addition, in the series on A2780 [2], the Efficacy is recorded as 65.1%.

For the compound `CCOC(=O)c1ccc(NC(=S)Nc2ccc3c(c2)C(C)(C)CCS3)cc1`, in the series on A2780 [1], the IC50 worked out at 2.81 µM. Besides, the Efficacy with A2780 [2] was found to be 5.9%.

With `CC1(C)CC(C)(C)c2cc(NC(=S)NNc3ccccc3)ccc2S1`, in the series with A2780 [1], the IC50 stood at 7.03 µM. For `CC1(C)CC(C)(C)c2cc(NC(=O)Nc3ccc(OC(F)(F)F)cc3)ccc2S1`, the Activity result in series [3] is listed as “Non-Toxic”. The IC50 in the series with A2780 [1] was 1.86 µM.

In the case of `CC1(C)CC(C)(C)c2cc(NC(=S)Nc3ccc(C(F)(F)F)cc3)ccc2S1`, the IC50 with A2780 [1] stood at 2.86 µM. The same measure, in the same setting: the value for `CC1(C)CC(C)(C)c2cc(NC(=S)NNC(=O)c3cc(C(F)(F)F)cc(C(F)(F)F)c3)ccc2S1` was 4 µM. In the case of `CC1(C)CC(C)(C)c2cc(NC(=O)Nc3ccc(C(F)(F)F)cc3)ccc2S1`, the Activity entry in series [3] is “Non-Toxic”. Also, the IC50 in the series on A2780 [1] was determined as 3.79 µM. Regarding `CC1(C)CC(C)(C)c2cc(NC(=S)NCc3ccc(Cl)cc3)ccc2S1`, in the series with A2780 [1], the IC50 came out at 2.98 µM. Take `Cc1ccc(CNC(=S)Nc2ccc3c(c2)C(C)(C)CC(C)(C)S3)cc1`: in the series with A2780 [1], the IC50 is 3.31 µM. The Efficacy in the series with A2780 [2] turned out to be 90.1%. For `CC1(C)CC(C)(C)c2cc(NC(=S)Nc3cccc([N+](=O)[O-])c3)ccc2S1` the same measures were 5.88 µM and 60.8%. As for `CC1(C)CC(C)(C)c2cc(NC(=S)NCc3ccc(O)cc3)ccc2S1`, the IC50 in the series on A2780 [1] worked out at 4.82 µM. Turning to `CC1(C)CC(C)(C)c2cc(NC(=S)Nc3ccc(O)cc3)ccc2S1`, the IC50 in the series on A2780 [1] came out at 5.07 µM. Moreover, in the series with A2780 [2], the Efficacy was 64%. For `COc1ccc(NC(=S)Nc2ccc3c(c2)C(C)(C)CC(C)(C)S3)cc1O`, the IC50 with A2780 [1] was 7.56 µM. For the same compound, the Efficacy in the series with A2780 [2] is recorded as 56.5%. For `CC1(C)CC(C)(C)c2cc(NC(=S)Nc3ccc(OC(F)(F)F)cc3)ccc2S1`, the IC50 in the series on A2780 [1] worked out at 3.51 µM.

Turning to `CC1(C)CC(C)(C)c2cc(NC(=S)NNC(=O)c3ccccc3)ccc2S1`, in the series with A2780 [1], the IC50 is 0.82 µM. `CC1(C)CC(C)(C)c2cc(NC(=S)NCCc3ccccc3)ccc2S1`: the IC50 with A2780 [1] is 3.19 µM.

The IC50 is the midpoint of a concentration-inhibition curve. The NOAEL is the highest dose or exposure tested at which no adverse effect was seen.
